Experimental data published in ChEMBL document CHEMBL4699489, “Optimized Opioid-Neurotensin Multitarget Peptides: From Design to Structure-Activity Relationship Studies” (J Med Chem, 2020).
Active and inactive are the calls of the source. Numbered stars: 1 amine (or outer) side, 2 acyl side, 3 side chain; on linkers, the order of the positions; unused ones are H or OH. Square brackets hold non-standard residues; d marks the D form. Peptide text beside a SMILES is read from it. X1 = O=C1[C@@H](N[*:1])Cc2ccccc2CN1CCC(=O)[*:2]; X2 = O=C([C@@H]1Cc2cc(O)ccc2CN1[*:1])[*:2]; Dmt = Cc1cc(O)cc(C)c1C[C@H](N)C(=O)O; β3hR = N=C(N)NCCC[C@H](N)CC(=O)O; Tle = CC(C)(C)[C@H](N)C(=O)O

Assays:
Mu-type opioid receptor [1] = biological target: T1, Mu-type opioid receptor (Homo sapiens, UniProt P35372); assay: Agonist activity at human MOR expressed in CHO cell membranes assessed as stimulation of [35S]-GTPgammaS binding incubated for 1 hr by liquid scintillation counting assay relative to DAMGO; format: functional; details: time 60.0 min
T1 sequence (P35372 whole entry): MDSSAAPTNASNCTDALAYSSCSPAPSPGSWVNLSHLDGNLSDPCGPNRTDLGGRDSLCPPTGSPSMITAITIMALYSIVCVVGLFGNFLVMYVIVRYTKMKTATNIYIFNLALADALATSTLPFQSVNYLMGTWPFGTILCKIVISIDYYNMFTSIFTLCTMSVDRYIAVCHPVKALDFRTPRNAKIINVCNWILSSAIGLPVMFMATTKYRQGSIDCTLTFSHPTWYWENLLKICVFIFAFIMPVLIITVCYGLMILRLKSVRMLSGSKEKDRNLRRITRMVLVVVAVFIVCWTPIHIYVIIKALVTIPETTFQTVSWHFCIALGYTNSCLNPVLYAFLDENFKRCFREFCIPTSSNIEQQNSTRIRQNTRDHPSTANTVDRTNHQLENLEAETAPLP
Outline: (§1)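 Membranes from CHO cells stably expressing hMOR, hDOR or hKOR, prepared in 20 mM HEPES, 10 mM MgCl2, 100 mM NaCl, pH 7.4. Membranes (5–10 μg) incubated with 0.05 nM [35S]GTPγS, 10 μM GDP and graded peptide concentrations, 60 min at 25 °C. Nonspecific binding with 10 μM GTPγS, basal without ligand. GF/B filtration, scintillation counting. EC50 and Emax by nonlinear regression; Emax relative to DAMGO, DPDPE or U69,593. Duplicate, three independent experiments.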

Mus musculus [2] = assay: Antinociceptive activity in CD-1 mouse model of thermal-induced nociception assessed as increase in tail withdrawal latency at 5.52 umol/kg, sc measured after 3 hrs by tail-flick test; format: functional, organism-based; details: dose 5.52 µmol/kg, time hrs >=3
Outline: (§2)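 Male CD-1 mice, 30–35 g, 8 weeks old, 5–6 per group, each mouse tested once. Peptide or saline given sc. Radiant-heat tail-flick latency measured before dosing and at 15 min, 30 min, hourly to 8 h, and at 24 h, with a 10 s cutoff. %MPE = [(test latency − basal latency)/(cutoff − basal latency)] × 100. Two-way ANOVA with Bonferroni post hoc test, P < 0.05.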

Mu-type opioid receptor [3] = biological target: T1, Mu-type opioid receptor; assay: Displacement of [3H]-DAMGO from recombinant human mu opioid receptor expressed in CHO cell membrane incubated for 60 mins by liquid scintillation counting method; format: cell membranes
Outline: (§3)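 Membranes from CHO-hMOR, -hDOR or -hKOR cells, homogenized and washed in 50 mM Tris-HCl pH 7.4. Membranes (15–20 μg) incubated with [3H]DAMGO (MOR), [3H]diprenorphine (DOR) or [3H]U69,593 (KOR) plus graded peptide, 60 min at 25 °C. Nonspecific binding with 1–10 μM of the unlabelled ligand. GF/C filtration, scintillation counting. Ki by Cheng–Prusoff. Duplicate, three independent experiments.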

[4] = biological target: T2, Delta-type opioid receptor (Homo sapiens, UniProt P41143); assay: Displacement of [3H]-Diprenorphine from recombinant human delta opioid receptor expressed in CHO cell membrane incubated for 60 mins by liquid scintillation counting method; format: cell membranes; outline: as §3
T2 sequence (P41143 whole entry): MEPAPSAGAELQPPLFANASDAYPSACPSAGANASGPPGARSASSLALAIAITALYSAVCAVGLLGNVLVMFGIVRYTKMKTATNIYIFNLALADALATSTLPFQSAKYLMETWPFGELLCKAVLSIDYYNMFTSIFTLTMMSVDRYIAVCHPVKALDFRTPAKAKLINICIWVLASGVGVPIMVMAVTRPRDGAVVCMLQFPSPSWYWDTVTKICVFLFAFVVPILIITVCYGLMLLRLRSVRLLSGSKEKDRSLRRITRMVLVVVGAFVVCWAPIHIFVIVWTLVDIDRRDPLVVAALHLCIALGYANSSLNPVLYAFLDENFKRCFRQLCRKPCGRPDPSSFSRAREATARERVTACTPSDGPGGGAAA

[5] = biological target: T3, Kappa-type opioid receptor (Homo sapiens, UniProt P41145); assay: Displacement of [3H]-U69593 from recombinant human kappa opioid receptor expressed in CHO cell membrane incubated for 60 mins by liquid scintillation counting method; format: cell membranes; outline: as §3
T3 sequence (P41145 whole entry): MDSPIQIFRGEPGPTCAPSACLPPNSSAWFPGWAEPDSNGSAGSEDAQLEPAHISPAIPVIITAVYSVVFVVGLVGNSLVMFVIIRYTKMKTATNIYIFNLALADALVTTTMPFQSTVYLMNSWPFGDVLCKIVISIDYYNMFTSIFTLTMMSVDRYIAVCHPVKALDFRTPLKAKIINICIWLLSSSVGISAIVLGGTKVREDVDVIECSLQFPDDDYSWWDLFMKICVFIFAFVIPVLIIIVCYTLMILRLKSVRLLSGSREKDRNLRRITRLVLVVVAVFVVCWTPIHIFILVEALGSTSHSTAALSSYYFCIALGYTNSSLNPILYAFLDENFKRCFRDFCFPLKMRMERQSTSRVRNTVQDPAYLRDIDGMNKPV

Mu-type opioid receptor [6] = biological target: T1, Mu-type opioid receptor; assay: Agonist activity at human MOR stably expressed in CHO cell membranes assessed as stimulation of [35S]-GTPgammaS binding incubated for 1 hr by liquid scintillation counting assay; format: functional; outline: as §1
[7] = biological target: T4, Neurotensin receptor type 1 (Homo sapiens, UniProt P30989); assay: Agonist activity at human NTS1 expressed in HEK293 cells co-expressing Galphaq/RlucII/GFP10-Ggamma1/Gbeta1 assessed as increase in Galphaq activation incubated for 10 mins in presence of coelenterazine 400A by BRET assay; format: cell-based
T4 sequence (P30989 whole entry): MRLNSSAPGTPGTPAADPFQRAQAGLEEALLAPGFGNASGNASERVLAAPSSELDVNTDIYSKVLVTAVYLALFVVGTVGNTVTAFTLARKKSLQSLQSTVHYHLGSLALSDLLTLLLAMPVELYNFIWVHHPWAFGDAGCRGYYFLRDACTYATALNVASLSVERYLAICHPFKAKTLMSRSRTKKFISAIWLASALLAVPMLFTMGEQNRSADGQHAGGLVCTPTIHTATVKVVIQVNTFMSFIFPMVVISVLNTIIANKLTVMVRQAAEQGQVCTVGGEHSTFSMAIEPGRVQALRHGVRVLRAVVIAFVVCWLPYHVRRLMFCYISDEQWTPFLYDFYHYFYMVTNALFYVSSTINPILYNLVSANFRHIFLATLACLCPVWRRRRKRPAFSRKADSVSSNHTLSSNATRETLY

[8] = biological target: T4, Neurotensin receptor type 1; assay: Agonist activity at human NTS1 expressed in HEK293 cells co-expressing Galphaq/RlucII/GFP10-Ggamma1/Gbeta1 assessed as increase in Gq activation incubated for 10 mins in presence of coelenterazine 400A by BRET assay relative to NT (8-13); format: cell-based
[9] = biological target: T2, Delta-type opioid receptor; assay: Agonist activity at human DOR stably expressed in CHO cell membranes assessed as stimulation of [35S]-GTPgammaS binding incubated for 1 hr by liquid scintillation counting assay; format: functional; outline: as §1
Mus musculus [10] = assay: Antinociceptive activity in CD-1 mouse model of thermal-induced nociception assessed as maximum possible effect at 5.52 umol/kg, sc measured at 1 hr interval for 2 to 3 hrs by tail-flick test; format: functional; details: dose 5.52 µmol/kg; time hrs 2-3; outline: as §2
[11] = biological target: T4, Neurotensin receptor type 1; assay: Displacement of [125I]-neurotensin from human recombinant NTS1 stably expressed in CHO-K1 cell membranes incubated for 60 mins by gamma counter method
[12] = biological target: T3, Kappa-type opioid receptor; assay: Agonist activity at human KOR stably expressed in CHO cell membranes assessed as stimulation of [35S]-GTPgammaS binding incubated for 1 hr by liquid scintillation counting assay; format: functional; outline: as §1
Mu-type opioid receptor [13] = biological target: T1, Mu-type opioid receptor; assay: Agonist activity at human MOR expressed in human U2OS cells assessed as increase in beta arrestin2 recruitment incubated for 90 mins by pathhunter beta-arrestin assay; format: cell-based
Outline: (§4)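 U2OS cells stably coexpressing hMOR and enzyme acceptor-tagged β-arrestin-2, seeded at 5000 cells/well and kept 24 h at 37 °C. Graded peptide concentrations in PBS added for 90 min at 37 °C, then detection mix for 60 min at room temperature. Chemiluminescence read-out. EC50 and Emax (relative to DAMGO) by nonlinear regression. Duplicate, three independent experiments.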

[14] = biological target: T2, Delta-type opioid receptor; assay: Agonist activity at human DOR stably expressed in CHO cell membranes assessed as stimulation of [35S]-GTPgammaS binding incubated for 1 hr by liquid scintillation counting assay relative to DPDPE; format: functional; details: time 60.0 min; outline: as §1
Mu-type opioid receptor [15] = biological target: T1, Mu-type opioid receptor; assay: Agonist activity at human MOR expressed in human U2OS cells assessed as increase in beta arrestin2 recruitment incubated for 90 mins by pathhunter beta-arrestin assay relative to DAMGO; format: cell-based; details: filed as partial agonist; outline: as §4
[16] = biological target: T3, Kappa-type opioid receptor; assay: Agonist activity at human KOR stably expressed in CHO cell membranes assessed as stimulation of [35S]-GTPgammaS binding incubated for 1 hr by liquid scintillation counting assay relative to U69593; format: functional; details: time 60.0 min; outline: as §1
[17] = biological target: Neurotensin receptor type 2 (Homo sapiens, UniProt O95665); assay: Displacement of [125I]-neurotensin from human recombinant NTS2 stably expressed in human 1321N1 cell membranes incubated for 60 mins by gamma counter method
Neurotensin receptor type 2, sequence (O95665 whole entry): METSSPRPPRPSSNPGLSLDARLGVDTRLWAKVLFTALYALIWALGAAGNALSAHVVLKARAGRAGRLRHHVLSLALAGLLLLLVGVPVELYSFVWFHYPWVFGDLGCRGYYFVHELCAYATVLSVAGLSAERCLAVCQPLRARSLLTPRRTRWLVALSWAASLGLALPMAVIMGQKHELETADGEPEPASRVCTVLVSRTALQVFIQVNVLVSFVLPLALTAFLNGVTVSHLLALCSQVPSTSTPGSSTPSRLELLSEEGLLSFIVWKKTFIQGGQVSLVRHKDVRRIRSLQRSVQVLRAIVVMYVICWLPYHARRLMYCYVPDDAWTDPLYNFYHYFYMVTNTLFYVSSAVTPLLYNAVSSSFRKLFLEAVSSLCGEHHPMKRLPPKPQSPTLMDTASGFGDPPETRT

[18] = biological target: T4, Neurotensin receptor type 1; assay: […], ratio of compound EC50 to NT(8-13) EC50 for agonist activity at human NTS1 expressed in HEK293 cells co-expressing Galphaq/RlucII/GFP10-Ggamma1/Gbeta1 assessed as increase in Gq activation incubated for 10 mins in presence of coelenterazine 400A by measuring fold value by BRET assay; format: cell-based; details: hek293, 10 min
Mu-type opioid receptor [19] = biological target: T1, Mu-type opioid receptor; assay: Potency index, ratio of PK20 Ki to test compound Ki for displacement of [3H]-DAMGO from recombinant human mu opioid receptor expressed in CHO cell membranes
Mus musculus [20] = assay: Antinociceptive activity in CD-1 mouse model of thermal-induced nociception assessed as maximum possible effect at 1.82 umol/kg, sc measured at 1 hr by tail-flick test; format: functional; details: dose 1.82 µmol/kg
Mus musculus [21] = assay: Antinociceptive activity in CD-1 mouse model of thermal-induced nociception assessed as increase in tail withdrawal latency 1.82 umol/kg, sc measured after 2 to 24 hrs by tail-flick test; format: functional, organism-based; details: dose 1.82 µmol/kg, time hrs 2-24; outline: as §2
Mus musculus [22] = assay: Antinociceptive activity in CD-1 mouse model of thermal-induced nociception assessed as maximum possible effect at 2.64 uM/kg, sc measured at 1 hr interval for 2 to 7 hrs by tail-flick test; format: functional; details: dose 2.64 µmol/kg; time hrs 2-7; outline: as §2
Mus musculus [23] = assay: Antinociceptive activity in CD-1 mouse model of thermal-induced nociception assessed as increase in tail withdrawal latency at 2.64 umol/kg, sc measured up to 8 hrs by tail-flick test; format: functional, organism-based; details: dose 2.64 µmol/kg, time hrs <=8; outline: as §2

SMILES | Ki (Mu-type opioid receptor [3]) | Ki [4] | Ki [5] | EC50 (Mu-type opioid receptor [6]) | EC50 [7] | Emax [8] | EC50 [9] | Ki [11] | EC50 [12] | EC50 (Mu-type opioid receptor [13]) | Emax (Mu-type opioid receptor [15]) | Emax ([16]; filed as partial agonist) | Ki [17] | Emax (Mu-type opioid receptor [1]; filed as agonist) | Emax ([14]; filed as agonist) | other results
Cc1cc(O)cc(C)c1C[C@H](N)C(=O)N[C@H](CCCCN)C(=O)N[C@@H](Cc1ccccc1)C(=O)N[C@@H](Cc1ccccc1)C(=O)N[C@@H](CCCCN)C(=O)N[C@@H](CCCCN)C(=O)N1CCC[C@H]1C(=O)N[C@@H](Cc1ccccc1)C(=O)N[C@H](C(=O)N[C@@H](CC(C)C)C(=O)O)C(C)(C)C (H-[Dmt][dK]FFKKPF[Tle]L-OH) | 4.13 nM | 46.4 nM | 33.5 nM | 13.3 nM | 19.1 nM | 101% | 479 nM | 188 nM | 47.1 nM | 956 nM | 69% | 65% | 29.5 nM | – | – | Emax (Mu-type opioid receptor [1]; filed as partial agonist): 91%; Activity (Mus musculus [2]): inactive; MPE (Mus musculus [10]): 80%; Emax ([14]; filed as partial agonist): 78%
Cc1cc(O)cc(C)c1C[C@H](N)C(=O)N[C@H](CCCNC(=N)N)C(=O)N[C@H]1Cc2ccccc2CN(CCC(=O)N[C@@H](CCCNC(=N)N)C(=O)N[C@@H](CCCNC(=N)N)C(=O)N2CCC[C@H]2C(=O)N2Cc3ccc(O)cc3C[C@H]2C(=O)N[C@H](C(=O)N[C@@H](CC(C)C)C(=O)O)C(C)(C)C)C1=O (H-[Dmt][dR][X1]RRP[X2][Tle]L-OH) | 1.67 nM | 105 nM | 22.4 nM | 4.56 nM | 1900 nM | 74% | 227 nM | 4710 nM | 399 nM | 934 nM | 67% | – | 1.72 nM | 98% | 97% | Ratio EC50 [18]: 13000; Ratio Ki (Mu-type opioid receptor [19]): 2; Emax [16]: 20%
Cc1cc(O)cc(C)c1C[C@H](N)C(=O)N[C@H](CCCNC(=N)N)C(=O)N[C@H]1Cc2ccccc2CN(CCC(N)=O)C1=O | 0.14 nM | 1.51 nM | 16.6 nM | – | – | – | 1.27 nM | – | > 10000 nM | 5.53 nM | 107% | – | – | 100% | 104% | MPE (Mus musculus [20]): 80%; Activity (Mus musculus [21]): inactive
Cc1cc(O)cc(C)c1C[C@H](NC(=O)[C@@H]1CCCN1C(=O)[C@H](CCCNC(=N)N)NC(=O)C[C@H](CCCNC(=N)N)NC(=O)CCN1Cc2ccccc2C[C@H](NC(=O)[C@@H](CCCNC(=N)N)NC(=O)[C@@H](N)Cc2c(C)cc(O)cc2C)C1=O)C(=O)N[C@H](C(=O)N[C@@H](CC(C)C)C(=O)O)C(C)(C)C (H-[Dmt][dR][X1][β3hR]RP[Dmt][Tle]L-OH) | 1.75 nM | 101 nM | 27.9 nM | 28.7 nM | 0.86 nM | 114% | 305 nM | 4 nM | 158 nM | 1070 nM | 68% | 46% | 0.003 nM | 94% | 99% | MPE (Mus musculus [22]): >=80%; Activity (Mus musculus [23]): Active
